From ChEMBL document CHEMBL4257556, “Novel 1,3,4-thiadiazole-chalcone hybrids containing catechol moiety: synthesis, antioxidant activity, cytotoxicity and DNA interaction studies” (Medchemcomm, 2018)
Calls of active or inactive are those of the source. No cut-off for these calls is given here.

Key:
HeLa [1] = assay: Prooxidant activity in human HeLa cells assessed as increase in H2O2-induced reactive oxygen species at 10 uM preincubated for 24 hrs followed by H2O2 addition and measured after 30 mins by dichlorofluorescein dye-based flow cytometric method; type: functional, cell-based
How it was run: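 HeLa cells pretreated 24 h with 10 μM compound, washed, loaded with 30 μM DCFH-DA in PBS 45 min at 37 °C. One portion read directly (endogenous ROS); other portion exposed to 10 mM H2O2 30 min at 37 °C. DCF green fluorescence by flow cytometry, 20 000 events per sample; mean ± SD of two independent experiments.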

A549 = assay: Cytotoxicity against human A549 cells assessed as decrease in cell survival after 72 hrs by MTT assay; type: functional, cell-based; settings: A549, 72 h
How it was run: (§1)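 HeLa (2000/well), A549 and MRC-5 (5000/well) seeded 20 h before treatment; HL-60 (7000/well) 2 h before. Five concentrations (6.25–100 μM or 3.125–50 μM) from 5 mM DMSO stocks, final DMSO ≤1%, 72 h; survival by MTT. Cisplatin positive control; three independent experiments in triplicate.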

HeLa [2] = assay: Downregulation of MMP2 gene expression in human HeLa cells at 10 uM after 24 hrs by RT-qPCR method; type: functional, cell-based
HeLa [3] = assay: Downregulation of VEGFA gene expression in human HeLa cells at 10 uM after 24 hrs by RT-qPCR method; type: functional, cell-based
DNA [4] = assay: Reversal of Fe2+-induced Escherichia coli pUC19 DNA cleavage at 1:2 compound to Fe2+ mole ratio after 90 mins by agarose gel electrophoresis method; type: functional
How it was run: (§2)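 Compound (4 μL of 2 mM) preincubated with FeSO4 (1 or 2 μL of 8 mM; compound:Fe 1:1 or 1:2) in bicarbonate buffer 60 min at 37 °C, then pUC19 added for another 90 min; products resolved on 1% agarose gel, ethidium bromide stained.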

MRC5 [5] = assay: Cytotoxicity against human MRC5 cells assessed as decrease in cell survival after 72 hrs by MTT assay; type: cell-based; settings: MRC5, 72 h; how it was run: as §1
Calf thymus DNA [6] = assay: Binding affinity to calf thymus DNA at 10 to 40 uM after 90 mins by UV/visible spectrophotometric analysis; type: nucleic-acid assay; settings: Bos taurus
How it was run: (§3)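 CT-DNA stock in 10 mM Tris-HCl pH 7.9 (A260/A280 1.89–2.01; concentration from ε260 6600 M–1 cm–1). Compound (10, 20 or 40 μM) plus CT-DNA (95 μM) in 40 mM bicarbonate pH 8.4, 37 °C 90 min; spectra 200–800 nm. Hyper/hypochromism at 259 nm from bound versus summed free compound and DNA extinction; triplicate.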

HeLa [7] = assay: Cell cycle arrest in human HeLa cells assessed as accumulation at G2/M phase at 2 times IC50 after 24 hrs by propidium iodide staining-based flow cytometric method; type: functional
How it was run: (§4)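 HeLa cells treated 24 h at IC50 or 2×IC50 (from 72 h assay), fixed in 70% ethanol, stored at –20 °C ≥1 week, RNase A 30 min 37 °C, propidium iodide stained; flow cytometry, 10 000 gated events. Mean ± SD of three independent experiments; one-way ANOVA with Dunnett's post-test, p < 0.05.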

HeLa [8] = assay: Upregulation of miR-206 expression in human HeLa cells at 10 uM after 24 hrs by RT-qPCR method; type: functional, cell-based
HeLa [9] = assay: Cell cycle arrest in human HeLa cells assessed as accumulation at sub-G1 phase at IC50 and 2 times IC50 after 24 hrs by propidium iodide staining-based flow cytometric method; type: functional; how it was run: as §4
DNA [10] = assay: Induction of Escherichia coli pUC19 DNA cleavage at 0.05 to 0.4 mM after 90 mins by agarose gel electrophoresis method; type: nucleic-acid assay
How it was run: (§5)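 Plasmid pUC19 (from E. coli XL1 blue; 460 ng, 12 nM) incubated with compound (0.05–0.4 mM; from 2 mM DMSO stock) in 20 μL 40 mM bicarbonate pH 8.4 at 37 °C for 90 min; 1% agarose gel in TAE at 80 V, ethidium bromide staining, UV at 312 nm; supercoiled/nicked/linear forms scored.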

Calf thymus DNA [11] = assay: Binding affinity to calf thymus DNA after 90 mins by spectroscopic titration method; type: nucleic-acid assay; settings: Bos taurus
How it was run: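 Compound fixed at 40 μM titrated with CT-DNA (2.2–13 × 10–5 M) in 40 mM bicarbonate pH 8.4 after 90 min at 37 °C; absorbance at 259 nm per DNA level. Kb from slope/intercept ratio of [DNA]/(εa–εf) versus [DNA] plot; triplicate assays.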

[12] = Antioxidant activity assessed as DPPH free radical scavenging activity after 30 mins; type: functional
How it was run: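 DPPH (0.05 mM in methanol) mixed with equal volume of compound (DMSO solution diluted in methanol), kept in dark at room temperature 30 min; absorbance at 517 nm, methanol control, ascorbic acid positive control. IC50 = concentration giving 50% of maximum scavenging; mean ± SD of independent triplicate experiments.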

HeLa [13] = assay: Downregulation of miR-133b expression in human HeLa cells at 10 uM after 24 hrs by RT-qPCR method; type: functional, cell-based
DNA [14] = assay: Reversal of Fe2+-induced Escherichia coli pUC19 DNA cleavage at 1:1 compound to Fe2+ mole ratio after 90 mins by agarose gel electrophoresis method; type: functional; how it was run: as §2
HeLa [15] = assay: Cell cycle arrest in human HeLa cells assessed as accumulation at sub-G1 phase at 2 times IC50 after 24 hrs in presence of caspase-9 inhibitor Z-LEHD-FMK by propidium iodide-staining based flow cytometric method; type: functional
How it was run: (§6)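 HeLa cells pretreated 2 h with 40 μM peptide caspase inhibitor (Z-DEVD-FMK caspase-3, Z-IETD-FMK caspase-8 or Z-LEHD-FMK caspase-9), then exposed to 2×IC50 compound; subG1 fraction by propidium iodide flow cytometry, compared with samples lacking inhibitor.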

HeLa [16] = assay: Upregulation of MMP9 gene expression in human HeLa cells at 10 uM after 24 hrs by RT-qPCR method; type: functional, cell-based
HeLa [17] = assay: Downregulation of miR-155 expression in human HeLa cells at 10 uM after 24 hrs by RT-qPCR method; type: functional, cell-based
HeLa [18] = assay: Cell cycle arrest in human HeLa cells assessed as decrease in cell levels at G1 phase at 2 times IC50 after 24 hrs by propidium iodide staining-based flow cytometric method; type: functional; how it was run: as §4
HeLa [19] = assay: Cell cycle arrest in human HeLa cells assessed as accumulation at sub-G1 phase at 2 times IC50 after 24 hrs in presence of caspase-8 inhibitor Z-IETD-FMK by propidium iodide-staining based flow cytometric method; type: functional; how it was run: as §6
HeLa [20] = assay: Downregulation of miR-21 expression in human HeLa cells at 10 uM after 24 hrs by RT-qPCR method; type: functional, cell-based
HeLa [21] = assay: Downregulation of TIMP3 gene expression in human HeLa cells at 10 uM after 24 hrs by RT-qPCR method; type: functional, cell-based
MRC5 [22] = assay: Induction of DNA damage in human MRC5 cells assessed as formation of DNA breaks after 24 hrs by comet assay; type: functional, cell-based
How it was run: (§7)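 MRC-5 cells exposed 24 h to 3.125–25 μM compound; DNA damage scored as % tail DNA (tail intensity) by comet assay. PBS negative control; H2O2 50 μM 5 min in-gel positive control. Triplicate, repeated twice; mean ± SD.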

Calf thymus DNA [23] = assay: Displacement of Hoechst 33258 from calf thymus DNA assessed as fluorescence intensity of compound-DNA complex at 22 uM by fluorescence spectrophotometric analysis relative to control; type: nucleic-acid assay; settings: Bos taurus
How it was run: (§8)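 CT-DNA 100 μM (per phosphate) in 40 mM bicarbonate pH 8.4 pretreated 20 min with Hoechst 33258 (28 μM final), then compound added stepwise. Excitation 350 nm, emission 390–550 nm, read at 444 nm, 10 nm slits; H–DNA as control. Quenching constant K by Stern–Volmer, I0/I versus r = [compound]/[DNA]; triplicate.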

Calf thymus DNA [24] = assay: Displacement of Hoechst 33258 from calf thymus DNA assessed as quenching constant by fluorescence spectrophotometric analysis; type: nucleic-acid assay; settings: Bos taurus; how it was run: as §8
MRC5 [25] = assay: Induction of DNA damage in human MRC5 cells assessed as formation of DNA breaks at 25 uM after 24 hrs by comet assay relative to control; type: functional; how it was run: as §7
HL-60 = assay: Cytotoxicity against human HL60 cells assessed as decrease in cell survival after 72 hrs by MTT assay; type: functional, cell-based; settings: HL-60, 72 h; how it was run: as §1
Calf thymus DNA [26] = assay: Binding affinity to calf thymus DNA assessed as hypochromism at 10 to 20 uM after 90 mins by UV/visible spectrophotometric analysis; type: nucleic-acid assay; settings: Bos taurus; how it was run: as §3
HeLa [27] = assay: Cell cycle arrest in human HeLa cells assessed as accumulation at sub-G1 phase at 2 times IC50 after 24 hrs in presence of caspase-3 inhibitor Z-DEVD-FMK by propidium iodide-staining based flow cytometric method; type: functional; how it was run: as §6
HeLa [28] = assay: Cytotoxicity against human HeLa cells assessed as decrease in cell survival after 72 hrs by MTT assay; type: functional, cell-based; how it was run: as §1
Calf thymus DNA [29] = assay: Binding affinity to calf thymus DNA assessed as hypochromism at 40 uM after 90 mins by UV/visible spectrophotometric analysis; type: nucleic-acid assay; settings: Bos taurus; how it was run: as §3
EA.hy 926 = assay: Antiangiogenic activity in human EAhy926 cells assessed as inhibition of tubular structures formation at IC20 after 20 hrs by inverted phase-contrast microscopic method; type: functional, cell-based
DNA [30] = assay: Induction of Escherichia coli pUC19 DNA cleavage after 90 mins by agarose gel electrophoresis method; type: nucleic-acid assay; how it was run: as §5
Calf thymus DNA [31] = assay: Binding affinity to calf thymus DNA assessed as hyperchromism at 10 to 20 uM after 90 mins by UV/visible spectrophotometric analysis; type: nucleic-acid assay; settings: Bos taurus; how it was run: as §3

SMILES	Activity (HeLa [1])	IC50 (A549) [µM]	Activity (HeLa [2])	Activity (HeLa [3])	Activity (DNA [4])	IC50 (MRC5 [5]) [µM]	Activity (Calf thymus DNA [6])	Activity (HeLa [7])	Activity (HeLa [8])	Activity (HeLa [9])	Kb (Calf thymus DNA [11]) [×10³ /M]	IC50 [12] [µM]	Activity (HeLa [13])	Activity (DNA [14])	Activity (HeLa [15])	Activity (HeLa [16])	Activity (HeLa [17])	Activity (HeLa [19])	Activity (HeLa [20])	Activity (HeLa [21])	other results
O=C(/C=C/c1ccc(C(=O)Nc2nnc(-c3ccc(O)c(O)c3)s2)cc1)c1ccccc1	Active	42.8	Active	inactive	Active	36	Active	Active	Active	Active	1.09	12	Active	Active	inactive	Active	Active	inactive	Active	Active	Activity (DNA [10]): inactive; Activity (HeLa [18]): Active; Activity (MRC5 [22]): Dose-dependent effect; Activity (Calf thymus DNA [23]): 58%; K (Calf thymus DNA [24]): 3.3; Activity (MRC5 [25]): 45%; IC50 (HL-60): 8.4 µM; Activity (Calf thymus DNA [26]): 13%; Activity (HeLa [27]): inactive; IC50 (HeLa [28]): 9.37 µM; Activity (Calf thymus DNA [29]): inactive
O=C(Nc1nnc(-c2ccc(O)c(O)c2)s1)c1ccc(/C=C/C(=O)c2cccs2)cc1	inactive	47.9	Active	Active	Active	68.5	Active	Active	inactive	Active	1.01	11.1	Active	Active	inactive	Active	Active	inactive	Active	Active	inhibition (EA.hy 926): Active; Activity (HeLa [18]): Active; Activity (DNA [30]): inactive; Activity (MRC5 [22]): Dose-dependent effect; Activity (Calf thymus DNA [23]): 51%; Activity (Calf thymus DNA [31]): Active; K (Calf thymus DNA [24]): 4.66; Activity (MRC5 [25]): 25%; IC50 (HL-60): 15.7 µM; Activity (HeLa [27]): inactive; IC50 (HeLa [28]): 12.7 µM
COc1cccc(C(=O)/C=C/c2ccc(C(=O)Nc3nnc(-c4ccc(O)c(O)c4)s3)cc2)c1	Active	92.1	Active	Active	Active	42.5	Active	Active	Active	Active	0.71	10.3	Active	Active	inactive	Active	Active	inactive	inactive	Active	inhibition (EA.hy 926): Active; Activity (DNA [30]): inactive; Activity (MRC5 [22]): Dose-dependent effect; Activity (Calf thymus DNA [23]): 55%; K (Calf thymus DNA [24]): 3.95; Activity (MRC5 [25]): 20%; IC50 (HL-60): 9.92 µM; Activity (Calf thymus DNA [26]): 2.4%; Activity (HeLa [27]): inactive; IC50 (HeLa [28]): 9.98 µM
